{"source": "ChEMBL document CHEMBL1145520", "about": "“RAS-RAF-MEK-dependent oxidative cell death involving voltage-dependent anion channels” (Nature, 2007)", "key": {"[1]": {"system": "BJ", "assay": "Induction of cell death in human BJ cells expressing TERT, LT, ST and RAS G12V mutant genes cells in presence of MEK inhibitor 2 by trypan blue exclusion method", "type": "functional, cell-based"}, "[2]": {"system": "HT-1080", "assay": "Induction of cell death in human HT1080 cells in presence of MEK inhibitor 2 by trypan blue exclusion method", "type": "functional, cell-based"}, "[3]": {"system": "BJ", "assay": "Induction of mitochondrial structural integrity loss in human BJ cells expressing TERT, LT, ST and RAS G12V mutant genes cells at 37 uM after 10 hrs", "type": "functional, cell-based", "in_short": "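BJ-TERT/LT/ST/RASV12 cells exposed 10 h to erastin (37 µM per legend; 20 µg/ml in methods), then fixed in 2.5% glutaraldehyde in 0.1 M Sorenson's buffer pH 7.2 and post-fixed in 1% OsO4. Sections stained with uranyl acetate/lead citrate.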"}, "[4]": {"target": "Non-selective voltage-gated ion channel VDAC2 (Homo sapiens, UniProt P45880)", "sequence (P45880 whole entry)": "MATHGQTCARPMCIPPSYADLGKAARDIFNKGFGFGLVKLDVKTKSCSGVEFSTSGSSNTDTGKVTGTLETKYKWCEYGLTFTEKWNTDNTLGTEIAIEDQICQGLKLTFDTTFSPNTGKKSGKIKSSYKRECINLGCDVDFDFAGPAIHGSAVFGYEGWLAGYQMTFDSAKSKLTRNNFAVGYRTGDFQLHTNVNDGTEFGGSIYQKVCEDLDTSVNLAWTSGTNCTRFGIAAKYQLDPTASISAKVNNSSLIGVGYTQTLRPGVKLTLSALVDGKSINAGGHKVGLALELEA", "assay": "Binding affinity to human VDAC2"}, "[5]": {"system": "BJ", "assay": "Induction of cell death in human BJ cells expressing TERT, LT, ST and RAS G12V mutant genes cells at 9 uM", "type": "functional, cell-based"}, "[6]": {"system": "BJ", "assay": "Prevention of induction of cell death in human BJ cells expressing TERT, LT, ST and RAS G12V mutant genes cells after 24 hrs in presence of butylated hydroxytoluene", "type": "functional, cell-based", "in_short": "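BJ-TERT/LT/ST/RASV12 cells treated 24 h with erastin across roughly 1–2.5 µM, together with DMSO or an antioxidant (α-tocopherol, BHT or β-carotene). Viability read afterwards.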"}, "[7]": {"system": "BJ", "assay": "Increase in intracellular oxidative species in human BJ cells expressing TERT, LT, ST and RAS G12V mutant genes cells at 4.6 uM", "type": "functional, cell-based", "in_short": "(§1)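 Cells seeded at 3 × 10^5 per 60 mm dish were grown overnight, then exposed to 4.6 erastin for 2–12 h; H2O2 for 5 min served as positive control. Cells were loaded with H2DCF-DA for 10 min, trypsinized, PBS-washed and stained with propidium iodide. Read-out was flow cytometry as percent of cells with DCF fluorescence in gate M1; n = 2.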"}, "[8]": {"system": "BJ", "assay": "Effect on intracellular oxidative species in TERT expressing human BJ cells at 4.6 uM", "type": "functional, cell-based", "in_short": "as §1"}, "[9]": {"system": "HT-1080", "assay": "Suppression of induction of cell death in human HT1080 cells at […] by Alamar Blue assay in presence of butylated hydroxytoluene", "type": "functional, cell-based"}, "[10]": {"system": "HT-1080", "assay": "Suppression of induction of cell death in human HT1080 cells at […] by Alamar Blue assay in presence of in presence of alpha-tocopherol", "type": "functional, cell-based"}, "[11]": {"system": "HT-1080", "assay": "Induction of PARP1 cleavage in human HT1080 cells", "type": "functional, cell-based", "in_short": "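Cells were left untreated or given staurosporine or erastin for 6 or 8 h. Lysates were analysed by western blot for full-length and cleaved PARP1, with actin as loading control.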"}, "[12]": {"system": "BJ", "assay": "Induction of cytochrome c release in mitochondrial fraction of human BJ cell expressing TERT, LT, ST and RAS G12V mutant genes at 20 ug/ml", "type": "functional, cell-based", "in_short": "(§2)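 BJ-TERT/LT/ST/RASV12 cells seeded 3 × 10^6 per dish, incubated overnight at 37 °C, 5% CO2, then exposed to erastin 20 µg/ml for 6–26 h. Fractionated on ice by needle lysis: nuclei spun out at 400g, mitochondria pelleted at 10,500g. Cytochrome c detected by western blot in cytosolic and mitochondrial fractions.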"}, "[13]": {"system": "BJ", "assay": "Induction of cytochrome c release in cytosolic fraction of human BJ cells expressing TERT, LT, ST and RAS G12V mutant genes at 20 ug/ml", "type": "functional, cell-based", "in_short": "as §2"}, "[14]": {"system": "A673", "assay": "Induction of pro-caspase 3 cleavage in human A673 cells", "type": "functional, cell-based", "in_short": "(§3)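 Cells either untreated, given staurosporine, or given erastin for 6–10 h, then lysed in HEPES pH 7.4 buffer with phosphatase and protease inhibitors. Lysates run on SDS-PAGE, blotted to PVDF, probed with antibodies detecting active caspase-3, with actin as loading control. Bands read on infrared imager.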"}, "[15]": {"system": "HT-1080", "assay": "Induction of pro-caspase 3 cleavage in human HT1080 cells", "type": "functional, cell-based", "in_short": "as §3"}, "[16]": {"system": "HeLa", "assay": "Induction of pro-caspase 3 cleavage in human HeLa cells", "type": "functional, cell-based", "in_short": "as §3"}, "[17]": {"system": "Calu-1", "assay": "Inhibition of human Calu1 cells expressing KRAS with activating mutations by trypan blue exclusion assay", "type": "functional, cell-based", "in_short": "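Calu-1 lung carcinoma cells (activating KRAS mutation) treated with erastin dilutions. Viability measured by Trypan blue exclusion with an automated cell viability analyser after trypsinization and resuspension in growth medium. IC50 derived from the dose series.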"}, "[18]": {"system": "BJ", "assay": "Induction of cell death in TERT expressing human BJ cells", "type": "functional, cell-based"}, "[19]": {"assay": "Induction of cell death in human EWS502 cells", "type": "functional, cell-based"}, "[20]": {"target": "T1, Mitogen-activated protein kinase; ERK1/ERK2 (Homo sapiens) (UniProt P27361+P28482)", "T1 sequence (P27361 whole entry, looked up)": "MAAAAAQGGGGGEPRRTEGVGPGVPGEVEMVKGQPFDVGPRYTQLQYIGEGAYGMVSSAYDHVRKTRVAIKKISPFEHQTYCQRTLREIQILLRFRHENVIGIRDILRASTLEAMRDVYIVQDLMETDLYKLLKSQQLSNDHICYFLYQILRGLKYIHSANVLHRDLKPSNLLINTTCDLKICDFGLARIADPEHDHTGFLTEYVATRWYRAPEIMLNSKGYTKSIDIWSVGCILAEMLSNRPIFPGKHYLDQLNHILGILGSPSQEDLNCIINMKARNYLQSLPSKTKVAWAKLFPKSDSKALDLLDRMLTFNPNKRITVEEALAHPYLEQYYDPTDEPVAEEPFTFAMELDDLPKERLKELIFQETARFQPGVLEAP", "T1 sequence (P28482 whole entry, looked up)": "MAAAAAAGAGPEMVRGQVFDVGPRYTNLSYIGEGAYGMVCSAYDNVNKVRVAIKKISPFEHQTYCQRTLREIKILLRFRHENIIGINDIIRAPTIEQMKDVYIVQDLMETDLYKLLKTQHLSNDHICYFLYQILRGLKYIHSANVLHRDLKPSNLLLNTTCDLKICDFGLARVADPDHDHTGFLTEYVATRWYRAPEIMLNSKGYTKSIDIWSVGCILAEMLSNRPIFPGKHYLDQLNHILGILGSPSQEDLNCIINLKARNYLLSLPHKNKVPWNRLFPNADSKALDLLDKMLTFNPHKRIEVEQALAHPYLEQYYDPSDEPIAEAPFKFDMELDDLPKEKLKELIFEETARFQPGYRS", "assay": "Effect on ERK1/2 phosphorylation in human HL60 cells by Western blot", "type": "cell-based", "details": "HL-60", "in_short": "(§4)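 Washed cells were lysed in pH 7.4 HEPES buffer containing orthovanadate, NaF, pyrophosphate, β-glycerophosphate and protease inhibitors. Lysates were run on SDS-PAGE, transferred to PVDF and blocked 1 h at room temperature. Blots were probed with a multiplex phospho-signalling antibody cocktail and read by infrared fluorescence scanning.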"}, "[21]": {"target": "T1, Mitogen-activated protein kinase; ERK1/ERK2 (Homo sapiens)", "assay": "Effect on ERK1/2 phosphorylation in human TC32 cells by Western blot", "type": "cell-based", "in_short": "as §4"}, "[22]": {"target": "T1, Mitogen-activated protein kinase; ERK1/ERK2 (Homo sapiens)", "assay": "Effect on ERK1/2 phosphorylation in human TC71 cells by Western blot", "type": "cell-based", "in_short": "as §4"}, "[23]": {"target": "T1, Mitogen-activated protein kinase; ERK1/ERK2 (Homo sapiens)", "assay": "Effect on ERK1/2 phosphorylation in human U937 cells by Western blot", "type": "cell-based", "details": "U-937", "in_short": "as §4"}, "[24]": {"system": "SJSA-1", "assay": "Induction of cell death in human SJSA1 cells", "type": "functional, cell-based"}, "[25]": {"system": "SK-LMS-1", "assay": "Induction of cell death in human SKLMS1 cells", "type": "functional, cell-based"}, "[26]": {"assay": "Induction of cell death in human MES-SA cells", "type": "functional, cell-based"}, "[27]": {"system": "U2OS", "assay": "Induction of cell death in human U2OS cells", "type": "functional, cell-based"}, "[28]": {"assay": "Induction of cell death in human Hs925.T cells", "type": "functional, cell-based"}, "[29]": {"assay": "Induction of cell death in human MX2 cells", "type": "functional, cell-based"}, "[30]": {"system": "LNCaP", "assay": "Induction of cell death in human LNCaP cells", "type": "functional, cell-based"}, "[31]": {"assay": "Induction of cell death in human A431NS cells", "type": "functional"}, "[32]": {"system": "BJ", "assay": "Induction of cell death in human BJ cells expressing TERT, LT, ST and RAS G12V mutant genes at 13 uM", "type": "functional"}, "[33]": {"system": "HT-1080", "assay": "Induction of cell death in human HT1080 cells in presence of MEK inhibitor by trypan blue exclusion method", "type": "functional, cell-based"}, "[34]": {"system": "HL-60", "assay": "Induction of cell death in human HL60 cells", "type": "functional"}, "[35]": {"system": "HT-1080", "assay": "Induction of cell death in human HT1080 cells", "type": "functional, cell-based"}, "[36]": {"system": "SK-ES1", "assay": "Induction of cell death in human SK-ES-1 cells", "type": "functional, cell-based"}, "[37]": {"system": "SK-N-MC", "assay": "Induction of cell death in human SK-N-MC cells", "type": "functional, cell-based"}, "[38]": {"system": "SW872", "assay": "Induction of cell death in human SW872 cells", "type": "functional"}}, "note": "pEC50, pIC50, pKd: −log10 of the molar value. Calls of active or inactive are those of the source. No cut-off for these calls is given here."}
{"smiles": "CCOc1ccccc1-n1c(C(C)N2CCN(C(=O)COc3ccc(Cl)cc3)CC2)nc2ccccc2c1=O", "note": "(stereo not given) [ERASTIN]", "values": [{"measurement": "pIC50", "setting": "[1]", "result": 6.05}, {"measurement": "pIC50", "setting": "[2]", "result": 5.89}, {"measurement": "Activity", "setting": "[3]", "result": "Active"}, {"measurement": "pKd", "setting": "[4]", "result": 6.95}, {"measurement": "Activity", "setting": "[5]", "result": "Active"}, {"measurement": "Activity", "setting": "[6]", "result": "Active"}, {"measurement": "Activity", "setting": "[7]", "result": "Active"}, {"measurement": "Activity", "setting": "[8]", "result": "inactive"}, {"measurement": "Activity", "setting": "[9]", "result": "Active"}, {"measurement": "Activity", "setting": "[10]", "result": "Active"}, {"measurement": "Activity", "setting": "[11]", "result": "inactive"}, {"measurement": "Activity", "setting": "[12]", "result": "inactive"}, {"measurement": "Activity", "setting": "[13]", "result": "inactive"}, {"measurement": "Activity", "setting": "[14]", "result": "inactive"}, {"measurement": "Activity", "setting": "[15]", "result": "inactive"}, {"measurement": "Activity", "setting": "[16]", "result": "inactive"}, {"measurement": "pIC50", "setting": "[17]", "result": 5.40}, {"measurement": "Activity", "setting": "[18]", "result": 22, "unit": "%"}, {"measurement": "pEC50", "setting": "[18]; Homo sapiens, BJ", "result": 5.00}, {"measurement": "Activity", "setting": "[19]", "result": 42, "unit": "%"}, {"measurement": "pEC50", "setting": "[19]; Homo sapiens, EWS502", "result": 5.00}, {"measurement": "Activity", "setting": "[20]", "result": 0.1, "unit": "a.u."}, {"measurement": "Activity", "setting": "[21]", "result": 0.12, "unit": "a.u."}, {"measurement": "Activity", "setting": "[22]", "result": 0.23, "unit": "a.u."}, {"measurement": "Activity", "setting": "[23]", "result": 0.27, "unit": "a.u."}, {"measurement": "Activity", "setting": "[24]", "result": 100, "unit": "%"}, {"measurement": "pEC50", "setting": "[24]; Homo sapiens, SJSA-1", "result": 4.92}, {"measurement": "Activity", "setting": "[25]", "result": 100, "unit": "%"}, {"measurement": "pEC50", "setting": "[25]; Homo sapiens, SK-LMS-1", "result": 5.22}, {"measurement": "Activity", "setting": "[26]", "result": 100, "unit": "%"}, {"measurement": "pEC50", "setting": "[26]; Homo sapiens, MES-SA", "result": 5.52}, {"measurement": "Activity", "setting": "[27]", "result": 96, "unit": "%"}, {"measurement": "pEC50", "setting": "[27]; Homo sapiens, U2OS", "result": 5.22}, {"measurement": "Activity", "setting": "[28]", "result": 83, "unit": "%"}, {"measurement": "pEC50", "setting": "[28]; Homo sapiens", "result": 4.77}, {"measurement": "Activity", "setting": "[29]", "result": 71, "unit": "%"}, {"measurement": "pEC50", "setting": "[29]; Homo sapiens, MX2", "result": 4.74}, {"measurement": "Activity", "setting": "[30]", "result": 32, "unit": "%"}, {"measurement": "pEC50", "setting": "[30]; Homo sapiens, LNCaP", "result": 5.22}, {"measurement": "Activity", "setting": "[31]", "result": 0, "unit": "%"}, {"measurement": "Activity", "setting": "[32]", "result": 100, "unit": "%"}, {"measurement": "pIC50", "setting": "[33]", "result": 5.60}, {"measurement": "Activity", "setting": "[34]", "result": 0, "unit": "%"}, {"measurement": "Activity", "setting": "[35]", "result": 98, "unit": "%"}, {"measurement": "pEC50", "setting": "[35]; Homo sapiens, HT-1080", "result": 5.70}, {"measurement": "Activity", "setting": "[36]", "result": 96, "unit": "%"}, {"measurement": "pEC50", "setting": "[36]; Homo sapiens, SK-ES1", "result": 5.15}, {"measurement": "Activity", "setting": "[37]", "result": 95, "unit": "%"}, {"measurement": "pEC50", "setting": "[37]; Homo sapiens, SK-N-MC", "result": 5.00}, {"measurement": "Activity", "setting": "[38]", "result": 0, "unit": "%"}]}
